Measured values collected from several papers.
Each line is one published result; the experiments were not run side by side.
Medium: plasma

SMILES	test system	setting	half-life [h]
Cn1cc(Nc2nc(N)nc(-c3cccc(-n4ccc5cc(C6CC6)cc(F)c5c4=O)c3CO)n2)cn1	human	oral, 300 mg, single dose, fasted, suspension	9
NS(=O)(=O)OC[C@@H]1C[C@@H](n2ccc3c(N[C@H]4CCc5ccccc54)ncnc32)C[C@@H]1O	human	intravenous, 20 mg/m², patients	5.1
Cc1ccc(C(=O)Nc2ccc(CN3CCN(C)CC3)c(C(F)(F)F)c2)cc1C#Cc1cnc2[nH]ncc2c1	human	oral, 40 mg, single dose, healthy volunteers	26.1
Cc1ccc(NC(=O)c2ccc(CN3CCN(C)CC3)cc2)cc1Nc1nccc(-c2cncc(-c3oncc3C)c2)n1	human	oral, 200 mg/day, multiple doses, steady state, healthy volunteers	23.3
CC(C)n1c(Nc2cccnc2)nc2cnc(Nc3ccc(N4CCN(C)CC4)cc3)nc21	male human	oral, 150 mg, single dose	36
CC[C@H](C)CCCCC(=O)N[C@@H](CCN)C(=O)N[C@H](C(=O)N[C@@H](CCN)C(=O)N[C@H]1CCNC(=O)[C@H]([C@@H](C)O)NC(=O)[C@H](CCN)NC(=O)[C@H](CCN)NC(=O)[C@H](CC(C)C)NC(=O)[C@@H](Cc2ccccc2)NC(=O)[C@H](CCN)NC1=O)[C@@H](C)O	human	intravenous, 0.75 mg/kg, single dose, infusion	5.44
NC(=S)NN=Cc1ncccc1N	human	oral, 150 mg	1.5
CNC(=O)n1ccc2cc(Oc3ccnc(NC(=O)c4ccc(C5CCN(CCO)CC5)cc4)c3)c(OCCOC)cc21	human	oral, 35 mg, single dose, fed, healthy volunteers	28.3
COc1ccc([C@@H](O)c2cc(-c3ncnc4cc(N5CCOCC5)ccc34)c(F)cc2Cl)nn1	human	oral, 200 mg, single dose, patients	3.94
